MrgX1 ag = activates human MrgX1 receptor signaling. MrgX1-HEK293 cells, Fluo-4 calcium fluorescence, agonist mode; stronger effect = higher value. Q96LB2. B-score at 10 µM. hit rate 0.44% among 310,000;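 active means calcium response B-score plate-corrected fluorescence ratio at least 3 library SD, with starting fluorescence B-score inside 5 SD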
Target sequence (Q96LB2 whole entry, looked up): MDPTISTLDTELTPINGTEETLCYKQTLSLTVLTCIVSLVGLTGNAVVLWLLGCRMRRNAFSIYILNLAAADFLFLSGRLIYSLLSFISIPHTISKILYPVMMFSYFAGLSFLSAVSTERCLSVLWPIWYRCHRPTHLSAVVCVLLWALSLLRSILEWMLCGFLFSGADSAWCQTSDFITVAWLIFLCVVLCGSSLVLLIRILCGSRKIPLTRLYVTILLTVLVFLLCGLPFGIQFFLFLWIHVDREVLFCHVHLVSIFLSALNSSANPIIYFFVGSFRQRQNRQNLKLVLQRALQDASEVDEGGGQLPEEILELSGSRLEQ
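System: HEK293 cells stably expressing human MrgX1 receptor; Dosing: test compound in the initial addition of three; Schedule: overnight plating, then 30 min 37 °C plus 30 min room-temperature dye loading; Detection: kinetic calcium dye fluorescence, Fluo-4 NW; Controls: per-plate positive and negative controls for Z′ factor.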
RGS4 inh = human RGS4 inhibition | HEK293 M3R/RGS4 inducible, Fluo-4 calcium flux; stronger effect = higher value; triggered by carbachol at its EC20 | AID 463165 | B-score at 10 µM | hit rate 0.45% among 310,000;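 active means B-score, a plate-corrected calcium signal, over three deviations above library mean, with baseline fluorescence within five deviations of library mean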;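 further: RGS4 expression induced by doxycycline in cells with stable M3 receptor; B-score is computed from the integrated fluorescence ratio over baseline after carbachol; higher B-score means a larger calcium signal and so more RGS4 inhibition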
Target sequence (P49798 whole entry, looked up): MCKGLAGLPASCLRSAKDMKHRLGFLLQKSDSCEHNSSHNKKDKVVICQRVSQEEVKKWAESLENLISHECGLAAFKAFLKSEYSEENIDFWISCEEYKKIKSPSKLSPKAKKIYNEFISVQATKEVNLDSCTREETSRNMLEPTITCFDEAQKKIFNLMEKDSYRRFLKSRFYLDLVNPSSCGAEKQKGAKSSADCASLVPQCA
RGS4 pot = RGS4 potentiation or activation; HEK293 M3R/inducible RGS4, carbachol calcium flux Fluo4; stronger effect = lower value; B-score at 10 µM; hit rate 0.92% among 310,000; AID 463111;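 active means B-score of the integrated calcium signal more than 4 SD below the library mean, with starting fluorescence not abnormally high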;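 further: negative B-score means reduced calcium response which marks RGS4 activation or potentiation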
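Assay system: HEK293 FlpIn-TREx cells, stable M3R, doxycycline-inducible RGS4 / Probe or stimulus: carbachol, ECmax concentration / Times: overnight RGS4 induction, 30 min dye load 37 °C, 20 min compound RT / Signal: kinetic calcium fluorescence imaging with Fluo4-AM dye, 2 µM / Measure: Agonist-evoked peak-minus-minimum fluorescence over baseline, integrated ratio, B score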
MrgX1 PAM = allosterically activates human MrgX1 receptor signaling. hit rate 0.63% among 310,000. Q96LB2. B-score at 10 µM. MrgX1-HEK293, Fluo-4 calcium flux, FDSS; stronger effect = higher value. AID 588675;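 active means plate-corrected calcium response at least 3 library SD above typical, normal starting fluorescence, not activating the receptor alone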;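 further: compound read alongside a low EC10 to EC30 dose of BAM8-22 agonist; peak minus trough fluorescence over baseline measured at the second addition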
MrgX1 antag = blocks BAM8-22 activation of human MrgX1 receptor; Q96LB2; MRGX1-HEK293 calcium flux, Fluo-4, BAM8-22 antagonism; stronger effect = lower value; B-score at 10 µM; hit rate 1.3% among 310,000; AID 588676;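 active means calcium-response B-score plate-corrected more than 3 library SD below zero, starting fluorescence within 5 deviations, no agonist response on first addition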;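 further: peak minus trough fluorescence over baseline after final BAM8-22 challenge near maximal dose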
RGS4 activ val = RGS4 activation, validation assay. shares compounds with RGS4 pot. HEK293 M3R/RGS4 inducible, carbachol calcium flux Fluo4. inhibition, % at 10 µM. hit rate 89% among 1,100;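 active means inhibition above 3 SD of the buffer control wells, cut at about 41% in these data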;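 further: signal is the integrated peak-minus-minimum Fluo4 fluorescence over baseline ratio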
M3R Ca counter = RGS4 activator counter-screen hit in non-induced cells | inhibition, % at 10 µM | HEK293 M3R non-induced RGS4, Fluo4 calcium flux; after carbachol challenge at its EC90 | shares compounds with RGS4 pot | hit rate 82% among 1,100;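 active means inhibition exceeding 3 SD of buffer-only control wells, cut at about 26% in these data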;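 further: percent drop in integrated peak-minus-baseline over baseline Fluo4 ratio after carbachol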
Active calls of the source: *; i = inactive; x = no result shown. Hits are enriched below; roughly 3.5% of the tested compounds scored in any of these assays.

SMILES | MrgX1 ag | RGS4 inh | RGS4 pot | MrgX1 PAM | MrgX1 antag | RGS4 activ val | M3R Ca counter
CCSc1nc2c(c(-c3ccc(C)o3)c1C#N)CCCC2 | i | i | i | i | i | x | x
Nc1ncc(Br)cc1S(=O)(=O)NCCC(=O)N1CCN(c2ccccn2)CC1 | i | i | -8.67* | i | i | 75.0* | 83.8*
Cc1ccc(-c2cc(-c3ccccc3O)nc(N/N=C/c3cccnc3)n2)cc1 | i | i | i | i | i | x | x
Cc1cccc(N2CC(C(=O)Nc3ccc4c(c3)OCCO4)CC2=O)c1C (stereo not drawn) | i | i | i | i | i | x | x
Cc1coc2cc3oc(=O)c(CCC(=O)NCCN4CCOCC4)c(C)c3cc12 | i | i | i | i | i | x | x
CCn1nnnc1SCC(=O)c1ccc(NC(C)=O)cc1 | i | i | i | i | i | x | x
Cc1ccccc1C1c2[nH]c3ccccc3c2CCN1CCCn1cccn1 (stereo not drawn) | i | i | -7.74* | i | i | 93.0* | 90.8*
Cc1nccn1CCc1n[nH]c(=S)n1Cc1ccccc1 | i | i | -9.47* | i | i | 86.0* | 68.3*
Nc1nc(NCC2CCCO2)nc(Nc2ccc(Cl)cc2)c1[N+](=O)[O-] (stereo not drawn) | i | i | i | 6.83* | i | x | x
O=C(NCc1cccc(Cl)c1)c1cc(=O)[nH]c2ccccc12 | i | i | i | i | i | x | x
Cc1ccc(S(=O)(=O)c2ccc(Oc3cccc(C)c3)cc2)cc1 | i | i | -8.12* | i | i | 68.0* | 30.3*
COCCC(=O)N1CCC(Oc2ccc(C(=O)NC3CCOC(C)(C)C3)cc2)CC1 (stereo not drawn) | i | i | i | i | i | x | x
O=C(CSc1ncc(-c2ccccc2)n1C1CCCC1)N1CCc2ccccc21 | i | i | -7.65* | i | i | 53.5* | 83.8*
COc1cccc(/C=N/n2c(-c3n[nH]c4c3CCC4)n[nH]c2=S)c1O | i | i | -9.07* | i | i | 93.5* | 93.3*
c1ccc(C(c2ccccc2)c2noc(CN3CCN(CC4CC4)CC3)n2)cc1 | i | i | -8.04* | i | i | 93.0* | 77.8*
Cc1ccc(CCC(=O)NCc2ccccc2)o1 | i | i | -7.77* | i | i | 0.0 | 0.0
O=C(c1cccc(C(F)(F)F)c1)C1CCCN(Cc2cccc(OCCO)c2)C1 (stereo not drawn) | i | i | -7.05* | i | i | x | x
CC(C)CCn1c(O)c(N=Nc2ccccn2)c2ccccc21 | i | i | i | i | i | x | x
Cc1ccc(S(=O)(=O)/N=C(\CN2CCCCC2)N2CCOCC2)cc1 | i | i | i | i | i | x | x
CCOc1ccc(C2C(C#N)=C(N)SC(N)=C2C#N)cc1OCC | i | i | i | i | i | x | x
CCc1cccc(NC(=O)CCc2nc(-c3cccs3)no2)c1 | i | i | i | i | i | x | x
CCn1c(C)cc(O)c(C(=O)Nc2cccc(Cl)c2)c1=O | i | i | i | i | i | x | x
CSc1ccccc1OCc1cc(C(=O)NC2CCc3ccccc32)no1 (stereo not drawn) | i | i | i | i | i | x | x
CC(C)Cc1nccs1 | i | x | x | i | i | x | x
CCOc1ccc(NC(=O)CCN2CCN(S(=O)(=O)c3ccc(F)cc3)CC2)cc1 | i | i | i | i | i | x | x
SMILES | MrgX1 ag | RGS4 inh | RGS4 pot | MrgX1 PAM | MrgX1 antag | RGS4 activ val | M3R Ca counter
CCN(c1ccc(NC(=O)c2ccc(N3CCCC3=O)cc2)cc1)C(C)C | i | i | i | i | i | x | x
c1ccc2c(c1)CCc1ccccc1C2=C1CCNCC1 | i | i | -11.5* | i | i | 93.5* | 94.3*
O=C(NC1(O)C(=O)c2ccccc2C1=O)c1ccc(C(F)(F)F)cc1 | i | i | -7.64* | i | i | 0.0 | 0.0
Cc1cc(C(=O)OCc2nnc(-c3ccccc3)o2)c(C)n1-c1ccccc1 | i | i | -8.9* | i | i | 93.5* | 84.8*
Cc1ccc(S(=O)(=O)NC(C(=O)Oc2cc3oc(=O)cc(C)c3cc2Cl)C(C)C)cc1 (stereo not drawn) | i | i | i | i | i | x | x
Cc1ccc(S(=O)(=O)N2CCN(C(=O)c3cc4c(C)nn(-c5ccccc5C)c4s3)CC2)cc1 | i | i | -8.52* | i | i | 83.0* | 33.8*
COc1ccc(CCNC(=O)c2cccc3c2C(=O)N(C2CCCCC2)C3)cc1OC | i | i | -8.12* | i | i | 64.5* | 0.0
COc1cc(C(=O)N2CCC(NC(=O)C(Cc3ccc(C(C)C)cc3)NC(C)=O)CC2)cc(OC)c1OC (stereo not drawn) | i | i | i | i | i | x | x
COc1ccc(S(=O)(=O)N2CCC(O)(c3cccnc3)CC2)cc1OC | i | i | i | i | i | x | x
CCCc1c(C(=O)N/N=C/c2cccnc2)nnn1-c1nonc1N | i | i | i | i | i | x | x
CCC(=O)N1CCc2cc(S(=O)(=O)NCCC(=O)N3CCN(c4cccc(C)c4)C(C)C3)ccc21 (stereo not drawn) | i | i | -8.62* | i | i | 64.5* | 83.8*
COc1ccc(C2CC(c3cccs3)=NN2C(=O)COC(=O)C2CCCCC2)cc1OC (stereo not drawn) | i | i | i | i | i | x | x
O=C(Nc1ccc(N2CCN(c3ncccc3C(F)(F)F)CC2)nc1)c1cccs1 | i | i | -7.77* | i | i | 92.0* | 96.3*
CCCS(=O)(=O)c1c(S(=O)(=O)CCC)c2cnccn2c1C(=O)c1ccc(OC)cc1 | i | i | i | 12.9* | i | x | x
CCN1CCN(Cc2cccc(Oc3ccccc3)c2)CC1 | i | i | -8.01* | i | i | 61.5* | 83.8*
CC(=O)c1sc(NC(=O)C2COc3ccccc3O2)nc1C (stereo not drawn) | i | i | i | i | i | x | x
COC(=O)C(O)(CC(=O)Nc1ccc(Cl)cc1Cl)C(F)(F)F (stereo not drawn) | i | i | -9.21* | i | i | 0.0 | 0.0
COc1ccc(C2c3ccc4ccccc4c3Oc3ncn(CCCN(C)C)c(=N)c32)cc1 (stereo not drawn) | i | i | -8.62* | i | i | 40.5* | 83.8*
CN(C)/C=N/c1ncn(-c2ncc(C(F)(F)F)cc2Cl)n1 | i | i | i | i | i | x | x
COc1cc(OC)cc(C(=O)NCC2CCCN(C(=O)c3csc(C)n3)C2)c1 (stereo not drawn) | i | i | i | i | i | x | x
COc1ccc2nc(CCN(C)C(=O)C3CCC(=O)N(Cc4cccc(F)c4)C3)[nH]c2c1 (stereo not drawn) | i | i | i | i | i | x | x
